Only some compounds are listed: those with a hit (about 2.3% of all), similar ones and a draw of the others.
SIAE primary – human SIAE inhibition, primary screen. SIAE FP-Rh probe binding, fluorescence polarization. AID 1053197. hit rate 0.69% among 370,000. Q9HAT2. inhibition, % at 9.66 µM;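 active = inhibition above a cutoff: mean of compounds within the control limits plus 3 SD of those, cut at about 17% in these data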;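 also: 0% = plate median of compound wells and 100% = probe without SIAE protein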
mABHD4 FP – ABHD4 (mouse) inhibition, primary FP screen | Q8VD66 | purified mABHD4, FP-Rh probe fluorescence polarization | inhibition, % at 8.92 µM | hit rate 0.54% among 370,000 | AID 720543;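 active = inhibition exceeding the mean over every tested compound plus 3 SD, cut at about 30% in these data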;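 also: 0% = plate median of compound wells and 100% = S159A mutant with DMSO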
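Doses – 8.92 µM, single dose · Material – wild-type mouse ABHD4 protein · Replication – single well per compound (singlicate) · Measure – percent inhibition of probe binding, normalized to plate controls · Schedule – 45 min compound pre-incubation plus 60 min probe step, 25 °C · Detection – fluorescence polarization with parallel and perpendicular emission, 525/598 nm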
TCR CD3 inh – blocks the human TCR-CD3 interaction; TAMRA-labeled TCR probe fluorescence, biochemical; inhibition, % at 9.4 µM; hit rate 0.37% among 360,000; in the data active = inhibition above about 19%;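 also: recombinant mutant TCR 2C K166C tagged with TAMRA read by polarization; 0% = receptor in buffer alone and 100% = receptor with positive control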
pPAFAH inh – pPAFAH (human) enzyme inhibition; Q13093; hit rate 1.5% among 330,000; recombinant pPAFAH, FP-rhodamine probe fluorescence polarization; inhibition, % at 3.39 µM;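 active = inhibition above the mean inhibition across the screen plus 3 SD, cut at about 25% in these data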;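 also: inhibitors block binding of the rhodamine activity-based probe so polarization drops; 0% = enzyme with DMSO and 100% = wells lacking pPAFAH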
HTRA1 inh – blocks human HTRA1 serine peptidase; Q92743; AID 504803; recombinant HTRA1, FP-rhodamine activity-based probe, fluorescence polarization; hit rate 0.5% among 340,000; inhibition, % at 5.96 µM; in the data active = inhibition above about 36%;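 also: 0% = enzyme with DMSO and 100% = wells lacking enzyme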
Target sequence (Q92743 whole entry, looked up): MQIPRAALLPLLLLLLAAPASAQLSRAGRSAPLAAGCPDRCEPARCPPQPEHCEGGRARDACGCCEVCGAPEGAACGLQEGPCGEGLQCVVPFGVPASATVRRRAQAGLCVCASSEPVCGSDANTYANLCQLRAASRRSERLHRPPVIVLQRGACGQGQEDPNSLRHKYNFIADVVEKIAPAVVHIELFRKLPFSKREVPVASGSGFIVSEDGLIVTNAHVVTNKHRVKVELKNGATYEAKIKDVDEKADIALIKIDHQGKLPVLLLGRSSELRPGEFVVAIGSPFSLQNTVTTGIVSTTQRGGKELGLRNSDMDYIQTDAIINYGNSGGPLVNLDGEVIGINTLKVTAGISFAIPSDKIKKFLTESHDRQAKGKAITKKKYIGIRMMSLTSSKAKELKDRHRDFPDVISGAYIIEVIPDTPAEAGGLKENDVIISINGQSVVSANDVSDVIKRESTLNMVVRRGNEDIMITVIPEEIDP
SIAE inh conf – confirmation of human SIAE inhibitors | shares compounds with SIAE primary | SIAE FP-Rh activity-based probe, fluorescence polarization | inhibition, % at 9.66 µM | hit rate 13% among 2,300;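 active = mean inhibition of the replicates above the hit cutoff set in the primary screen, cut at about 17% in these data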;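 also: 0% = SIAE with DMSO and probe and 100% = probe without SIAE; inhibitors lower polarization as more probe stays unbound to SIAE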
Starred values were filed as active, the others as inactive; / = no result shown.

SMILES	SIAE primary	mABHD4 FP	TCR CD3 inh	pPAFAH inh	HTRA1 inh	SIAE inh conf
NC(=O)c1ncn([C@@H]2O[C@H](C(=O)N3CCCN(Cc4ccccc4F)CC3)[C@@H](O)[C@H]2O)n1	80*	0	6	/	/	88*
CS(=O)(=O)N1CCN(c2ccc(NC(=S)NC(=O)c3ccccc3[N+](=O)[O-])cc2)CC1	20*	1	3	1	6	-1
O=C(Nc1ccc2c(c1)OCCO2)C(c1ccccc1)n1c(=O)c(-c2cc3ccccc3[nH]2)nc2ccccc21 (stereo not drawn)	-32	-38	8	/	/	/
CCC(=O)N1CCC(C(=O)NC2CCCc3ccccc32)CC1 (stereo not drawn)	4	-1	/	/	/	/
Cc1cc(Br)cc(Cl)c1OCC(=O)N1CCN(C(=O)c2ccco2)CC1	3	3	3	0	1	/
COc1ccccc1C(=O)N1CCN(C(=O)[C@@H](Cc2ccccc2)NC(=O)[C@H]2O[C@@H](n3cnc(C(N)=O)n3)[C@H](O)[C@@H]2O)CC1	11	-2	1	/	/	/
O=C(O)CCCCCCNC(=O)c1cncc(O)c1	23*	-1	8	0	-1	-2
CCCOc1ccc(OCCN2CCCC(C)C2)cc1 (stereo not drawn)	20*	15	0	-1	1	7
O=C(CSc1nc2ccc(Cl)cc2[nH]1)Nc1ccc2[nH]c(=O)[nH]c2c1	18*	6	-8	13	-5	2
CC(CC(=O)N1CCN(S(=O)(=O)c2ccc(Cl)cc2)CC1)n1cncn1 (stereo not drawn)	18*	-6	-2	3	-3	-4
C=CCN1C(=O)[C@@H](CC(=O)NCCc2ccccc2OC)[C@]2(C(=O)OCC)CCCCC/C=C/12	-2	-1	/	/	/	/
CC1CCN(S(=O)(=O)c2ccc(F)c(C(=O)O)c2)CC1	24*	-1	-1	1	-6	1
Cc1ccc(OCC(=O)Nc2cccc3nsnc23)c(C)c1	33*	1	-2	3	1	1
Cc1c(C(=O)Nc2ccc3c(c2)CCC3)cccc1[N+](=O)[O-]	18*	2	-3	-1	-8	-2
CCN(CC)c1ccc(/C=N/NC(=O)c2cccc(S(=O)(=O)N3CCOCC3)c2)cc1	3	6	5	12	6	/
COC(=O)[C@]12C[C@H](CC(=O)N3CCCC3)C(=O)N(Cc3cccc4ccccc34)C1=C[C@H](C(C)C)O[C@@H]2C1CC1	9	-3	/	/	/	/
COc1cccc(C=NN2CCCCCC2)c1OC	21*	8	1	/	8	2
O=C(CSc1nnc(-c2cccc(F)c2)o1)NC1CCCC1	20*	1	-6	/	1	-1
CC[n+]1c(C)sc2c(C)cc(C)cc21	0	-2	-4	1	4	/
COc1cc(/C=C2/SC(=S)N(Cc3ccccc3)C2=O)ccc1OS(C)(=O)=O	0	-4	0	13	-3	/
CCCC1CCC2(CC1)CCC2OC(=O)Nc1ccccc1OC (stereo not drawn)	9	5	/	/	/	/
CN(C)c1cccc2c(S(=O)(=O)NC(=O)[C@H]3O[C@@H](n4ccc(=O)[nH]c4=O)[C@H](O)[C@@H]3O)cccc12	36*	-5	9	/	/	46*
CCOc1ccc(-n2c(C)cc(/C=N/NC(=O)C(N)=O)c2C)cc1	20*	5	5	5	5	-1
O=C(Nc1cccc(/C=C/c2ccccn2)c1)c1ccc(-n2cncn2)c([N+](=O)[O-])c1	19*	-13	-2	4	-24	-17
O=C(N[C@@H](Cc1cccnc1)C(=O)N1CCC[C@H]1C(=O)NCCc1ccccc1Cl)C1CCCC1	-6	9	4	/	/	/
SMILES	SIAE primary	mABHD4 FP	TCR CD3 inh	pPAFAH inh	HTRA1 inh	SIAE inh conf
C=CCC12C=C(OC)C(=O)C(C1=O)C(c1ccc(OC)cc1)C2C (stereo not drawn)	9	-3	/	/	/	/
COCCCNC(=O)Cn1nc(Cc2ccncc2)c2ccccc2c1=O	0	1	/	/	/	/
COc1cc(NC(=O)c2ccccc2)c(C)cc1NC(=O)CSc1nnc(COc2ccccc2)n1Cc1ccco1	-2	-5	/	/	/	/
COc1ccc(N2CCN(CCNS(=O)(=O)c3ccccc3[N+](=O)[O-])CC2)cc1	-7	1	/	/	/	/
COc1ccc(NC(=O)N(C)C[C@H]2OCCCC[C@H](C)Oc3ccc(NC(=O)Nc4ccc5c(c4)OCO5)cc3C(=O)N([C@@H](C)CO)C[C@@H]2C)cc1	23*	11	1	/	9	6
CCOc1ccc(CN2C(=O)c3ccccc3C2=O)cc1C(=O)N1CCC(C(N)=O)CC1	22*	4	1	-9	-3	5
CC1=C(C(=O)N2CCCCCC2)CC(CC(=O)NC2CCCC2)C(=O)N1Cc1ccc(F)cc1 (stereo not drawn)	2	2	0	/	/	/
Cc1cc(C)c(OCC(=O)OCC(=O)N2CCN(C(=O)c3ccco3)CC2)c(C)c1	18*	6	-2	-5	-3	-4
O=C(Nc1ccccc1)C1Cc2c(-c3ccc(Cl)cc3)ccnc2O1 (stereo not drawn)	-4	-3	-2	/	/	/
Cc1ccc(OCCn2cc(/C(N)=N/O)c3ccccc32)cc1C	20*	-1	3	6	-18	9
Cc1ccccc1NC(=O)Cc1nc(COC(=O)c2cc(Br)ccc2O)cs1	-5	18	8	-2	-1	/
Cc1cnc(C(=O)OCC(=O)N=c2sccn2Cc2ccccc2Cl)cn1	0	11	2	6	2	/
COC(=O)C[C@H]1C=C[C@@H](NS(=O)(=O)c2ccccc2)[C@@H](CO)O1	0	-1	4	/	/	/
Cc1c(/C=N/O)c2ccccn2c1C(=O)c1ccc(F)cc1	17*	2	6	2	-3	8
COc1ccccc1CNC(=O)C(=O)Nc1nccs1	3	-2	2	-1	-1	/
O=C(O)c1cccc(NS(=O)(=O)c2ccc(Cl)c(C(=O)O)c2)c1	18*	6	1	-2	8	-3
O=c1cc(-c2ccccc2)oc2ccc3ccccc3c12	4	1	-4	/	-9	/
Cc1ccc(-n2c(SCC(=O)c3ccccc3Cl)nnc2-c2cnccn2)cc1	-10	-6	/	/	/	/
COC(=O)c1ccccc1NC(=O)c1onc(C)c1Cl	-5	-3	0	/	3	/
CCOc1ccc2[nH]c3c(NCCc4ccc(OC)c(OC)c4)ncnc3c2c1	19*	15	-10	13	11	14
O=C1C=C[C@H]2CC[C@@H](O)[C@@H]1[C@@H]2Sc1ccccc1	1	6	/	/	/	/
CN(C)/C=C(\C(=O)c1ccc(Cl)cc1)c1nnnn1-c1ccc(Cl)cc1	18*	-6	-2	-1	5	-5
COC(=O)[C@H](CC(C)C)N(Cc1cn(CC2CCCCC2)nn1)S(=O)(=O)c1ccccc1Br	-1	8	/	/	/	/
CC(=O)c1ccc(N2Cc3ccccc3/C2=N\C(=O)Nc2ccccc2)cc1	26*	6	5	-1	-4	2
NC(c1csc(Nc2ccccn2)n1)C1CCCCC1 (stereo not drawn)	0	-1	5	/	/	/
